Measured values as given in BindingDB's records for doi:10.1021/jm9013482 (Harvard Medical School, 2010).
pKi: −log10 of the molar value.

Molecular target: Delta-type opioid receptor (Homo sapiens, UniProt P41143)
Experiment: Displacement of [3H]naltrindole from human delta opioid receptor expressed in CHO cells
In short: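 CHO cells stably expressing a single human opioid receptor were grown in DMEM with 10% FBS and penicillin/streptomycin at 37 °C in 5% CO2. Their membranes were incubated with radioligand and 12 concentrations of test compound at 25 °C in 50 mM Tris-HCl, pH 7.5.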

Delta-type opioid receptor, sequence (P41143 whole entry): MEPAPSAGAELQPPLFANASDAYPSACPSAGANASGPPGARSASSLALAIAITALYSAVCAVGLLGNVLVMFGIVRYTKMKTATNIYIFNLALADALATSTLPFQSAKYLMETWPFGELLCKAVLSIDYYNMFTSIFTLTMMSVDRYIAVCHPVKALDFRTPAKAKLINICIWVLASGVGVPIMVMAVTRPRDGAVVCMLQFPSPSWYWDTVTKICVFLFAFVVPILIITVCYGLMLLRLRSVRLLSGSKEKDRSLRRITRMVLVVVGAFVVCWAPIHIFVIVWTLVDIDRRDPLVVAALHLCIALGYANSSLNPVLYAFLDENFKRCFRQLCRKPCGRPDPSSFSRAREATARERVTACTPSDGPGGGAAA

Question: With `O=C(CCCCC(=O)NCc1cc2c(cc1O)[C@@]13CCCC[C@H]1[C@@H](C2)N(CC1CCC1)CC3)NCc1cc2c(cc1O)[C@@]13CCCC[C@H]1[C@@H](C2)N(CC1CCC1)CC3` [Hexanedioic Acid Bis(17-N-cyclobutylmethyl-3-hydroxymorphinan-2-methyl)amide] as the molecule, how does the pKi read?
Answer: The pKi was 6.20.
